# Legend:
# Mus musculus [1] = species: Mus musculus; assay: Acute electroshock physical dependence activity (drug MA50/V122 MA50); assay type: functional
# Method in brief: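 Male CF-1 mice, 10/group, dosed sc twice daily for 3 days (0800, then 2 times that dose at 1600). Flumazenil 2.5 mg/kg iv in 5% aqueous N,N-dimethylacetamide given 24 h after the last dose. 5 min later electroshock seizure threshold estimated by up-down method (0.05 log steps; transpinnal 0.6 ms pulses, 100 Hz, 0.2 s). Comparison is against a saline-treated, flumazenil-injected control group.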
# Mus musculus [2] = species: Mus musculus; assay: Compound was tested for ethanol potentiation expressed as the loss of traction response (muscle relaxation); assay type: functional
# Method in brief: (§1)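 Male CF-1 mice given 50% aqueous ethanol orally (7.5 mL/kg) plus test compound sc in 0.25% aqueous methyl cellulose (10 mL/kg). Tested 30 min later. Traction: hindlimb placed on wire within 10 s when suspended by forepaws. Righting: rolls onto feet within 10 s when released on its back. Six mice per dose; ED50s determined.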
# Rattus norvegicus = assay: Ability to antagonize metrazole-induced seizures (clonic and tonic) in rats after intraperitoneal injection; conditions: ip
# [3] = molecular target: GABA-A receptor; anion channel; assay: Binding affinity against benzodiazepine receptor (BzR) in rat cortical membranes determined by competition experiments with radiolabeled [3H]flunitrazepam (Fnz); assay type: cell membranes
# Mus musculus [4] = species: Mus musculus; assay: Compound was tested for ethanol potentiation expressed as loss of righting reflex (anesthesia); assay type: functional; method in brief: as §1
# [5] = molecular target: GABA-A receptor; anion channel (Rattus norvegicus) (UniProt O09028+P15431+P18506+P18508+P19969+P20236+P23574+P23576+P28471+P28473+P30191+P62813+P63079+P63138+Q91ZM7+Q9ES14)
# Mus musculus [6] = species: Mus musculus; assay: Antagonism of benzodiazepine traction in mice; assay type: functional
# Method in brief: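 Male CF-1 mice given triazolam 1 mg/kg ip together with test compound ip, starting at 100 mg/kg, in 0.25% aqueous methyl cellulose. Dose-response run on 0.5 log scale. Loss of traction scored 15 min later. Absence of the expected loss marks antagonism. ED50 taken from lower doses.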
Structure (SMILES),Activity (Mus musculus [1]),ED50 (Mus musculus [2]) [mg/kg],ED50 (Rattus norvegicus) [mg/kg],Ki [3] [µM],ED50 (Mus musculus [4]) [mg/kg],TBPS shift [5],ED50 (Mus musculus [6]) [mg/kg]
CC(C)OC(=O)N1Cc2c(-c3ccc(F)cc3)ncn2-c2ccccc21,0.83,> 30,6.3,0.0508,> 30,0.93,> 30
CC1CN(C(=O)N2Cc3c(-c4ccc(F)cc4)ncn3-c3ccc(F)cc32)CC(C)N1 (stereo unspecified),–,–,0.5,0.00249,–,0.72,> 30
CN(C)C(=O)N1Cc2c(-c3ccc(F)cc3)ncn2-c2ccccc21,0.87,11,4.4,0.00296,> 30,0.53,4.9
CC1CN(C(=O)N2Cc3c(-c4ccc(F)cc4)ncn3-c3ccccc32)CC(C)N1 (stereo unspecified),0.7,4,1.1,0.00585,> 30,0.75,> 30
CN(C)C(=O)N1Cc2c(-c3ccccc3)ncn2-c2ccccc21,–,–,–,0.00341,–,0.4,–
CC(C)(C)NC(=O)N1Cc2c(-c3ccc(F)cc3)ncn2-c2ccccc21,–,–,> 50,0.283,–,1.02,–
O=C(N1CCCC1)N1Cc2c(-c3ccccc3)ncn2-c2ccccc21,–,–,–,–,–,0.69,–
CN(C)C(=O)N1c2ccccc2-n2cnc(-c3ccc(F)cc3)c2C1(C)C,–,–,> 50,0.163,–,0.49,–
CCNC(=O)N1Cc2c(-c3ccc(F)cc3)ncn2-c2ccccc21,–,–,> 50,0.0486,–,0.42,–
CN1C(=O)CN=C(c2ccccc2)c2cc(Cl)ccc21 [DIAZEPAM],18.2,0.54,0.5,–,0.86,–,–
O=C(c1ccc(F)cc1)N1Cc2c(-c3ccc(F)cc3)ncn2-c2ccccc21,–,–,29.7,0.0205,–,0.82,–
CC1(C)c2c(-c3ccc(F)cc3)ncn2-c2ccccc2N1C(=O)N1CCCC1,–,–,> 50,0.0126,–,0.6,–
COc1ccc(-c2ncn3c2c(=O)n(C(C)C)c2cc(F)ccc23)cc1,–,–,> 50,0.0815,–,0.97,–
O=C(N1CCCCC1)N1Cc2c(-c3ccccc3)ncn2-c2ccccc21,0.82,0.5,4.5,0.00165,> 30,0.52,> 30
O=C(N1CCOCC1)N1Cc2c(-c3ccc(F)cc3)ncn2-c2ccccc21,0.67,–,0.3,0.00161,–,0.54,–
CC(C)n1c(=O)c2c(-c3ccc(Cl)cc3)ncn2c2ccccc21,–,–,> 50,–,–,0.74,–
CC(C)n1c(=O)c2c(-c3ccc(F)cc3)ncn2c2ccc(F)cc21,–,–,> 50,0.0594,–,0.8,–
Cc1ccc(-c2ncn3c2CN(C(=O)N2CCCC2)c2ccccc2-3)cc1,–,–,–,0.00154,–,1.19,–
NC(=O)N1Cc2c(-c3ccc(F)cc3)ncn2-c2ccccc21,–,–,> 50,0.216,–,0.29,–
COc1ccccc1-c1ncn2c1c(=O)n(C(C)C)c1ccccc12,–,–,–,> 10,–,–,–
Cc1ccc(-c2ncn3c2CN(C(=O)N(C)C)c2ccccc2-3)cc1,0.87,–,4.4,0.0111,–,–,–

Structure (SMILES),Activity (Mus musculus [1]),ED50 (Mus musculus [2]) [mg/kg],ED50 (Rattus norvegicus) [mg/kg],Ki [3] [µM],ED50 (Mus musculus [4]) [mg/kg],TBPS shift [5],ED50 (Mus musculus [6]) [mg/kg]
Cc1ccc(-c2ncn3c2c(=O)n(C(C)C)c2ccccc23)cc1,–,–,> 50,0.174,–,1.09,–
Cc1ccc(-c2ncn3c2C(C)(C)N(C(=O)N2CCCC2)c2ccccc2-3)cc1,–,–,17.7,0.035,–,1.05,–
O=C(c1cccc(F)c1)N1Cc2c(-c3ccc(F)cc3)ncn2-c2ccccc21,0.87,–,1.3,0.00591,–,1.06,–
COc1ccc(-c2ncn3c2c(=O)n(C(C)C)c2ccccc23)cc1,–,> 30,12.5,0.0317,> 30,0.75,–
O=C(N1CCCC1)N1Cc2c(-c3ccc(F)cc3)ncn2-c2ccccc21,0.88,0.34,14.8,0.00097,> 30,0.64,> 30
O=C(c1ccccc1F)N1Cc2c(-c3ccc(F)cc3)ncn2-c2ccccc21,–,–,–,0.0424,–,0.84,–
CN(C)C(=O)N1c2ccccc2-n2cnc(-c3ccccc3)c2C1(C)C,–,–,–,0.478,–,0.45,–
Cc1ccc(-c2ncn3c2C(C)(C)N(C(=O)N(C)C)c2ccccc2-3)cc1,–,–,> 50,0.334,–,0.71,–
O=C(N1CCOCC1)N1Cc2c(-c3ccc(F)cc3)ncn2-c2cccc(Cl)c21,0.86,–,3.7,0.00297,–,0.44,–
COC(=O)N1Cc2c(-c3ccc(F)cc3)ncn2-c2ccccc21,–,–,> 50,0.0472,–,0.53,–
CC1CN(C(=O)N2Cc3c(-c4ccc(F)cc4)ncn3-c3cccc(Cl)c32)CC(C)N1 (stereo unspecified),–,–,1.8,0.0334,–,0.31,> 30
CC(C)n1c(=O)c2c(-c3ccccc3)ncn2c2ccccc21,–,–,> 50,0.0385,–,0.31,–
CC1CN(C(=O)N2Cc3c(-c4ccc(F)cc4)ncn3-c3ccccc32)CC(C)N1C (stereo unspecified),0.8,–,13,0.0132,–,0.31,> 30
COc1ccc(-c2ncn3c2CN(C(=O)N2CC(C)NC(C)C2)c2ccccc2-3)cc1 (stereo unspecified),0.47,–,0.8,0.00139,–,0.31,> 30
CC(C)n1c(=O)c2c(-c3cccc(F)c3)ncn2c2ccccc21,–,–,> 50,0.48,–,0.31,–
O=C(N1CCOCC1)N1Cc2c(-c3ccc(F)cc3)ncn2-c2ccc(F)cc21,0.7,5,0.14,0.00216,17,0.7,> 30
O=C(N1CCOCC1)N1Cc2c(-c3ccc(F)cc3)ncn2-c2ccc(Cl)cc21,0.62,11,0.76,0.0152,27,1.05,> 30
CC1CN(C(=O)N2Cc3c(-c4ccc(F)cc4)ncn3-c3ccc(F)cc32)CC(C)N1C (stereo unspecified),0.59,–,1.3,–,–,0.64,–
CC1CN(C(=O)N2Cc3c(-c4ccc(F)cc4)ncn3-c3cccc(Cl)c32)CC(C)N1C (stereo unspecified),0.8,–,1.8,0.0474,–,0.62,> 30
CC(C)n1c(=O)c2c(-c3ccccc3)ncn2c2ccc(F)cc21,–,–,> 50,0.0396,–,0.77,–

# Reference: ChEMBL document CHEMBL1129651, “3-Phenyl-substituted imidazo[1,5-alpha]quinoxalin-4-ones and imidazo[1,5-alpha]quinoxaline ureas that have high affinity at the GABAA/benzodiazepine receptor complex” (J Med Chem, 1996)
